Assay: Toxicity liver stage against HepG2, at 10uM
Type: cell-based
Set-up: test concentration 10 uM, cell line HepG2-A16-CD81EGFP
Settings: human, HepG2-A16-CD81EGFP cells; read-out: INHIBITION
Summary of the method: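 Uninfected HepG2-A16-CD81EGFP cells, 3 × 10^3 per well, 1536-well, plated on prespotted compound at 10 μM final, parasite-free screening media added to match infected plates; puromycin 10 μM positive, DMSO 0.5% negative; run in parallel with 48 h PbLuc assay at 37 °C, 5% CO2; viability by CellTiter-Glo luminescence, normalized to controls.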
For `O=C([C@H]1CCCO1)N1CCN(Cc2cccnc2)c2ncccc2C1`, the cytotoxicity at 10 µM was 13.2%.
With `CC(C)(C)OC(=O)N1CCC(C(=O)NCCNc2ncccn2)CC1` the cytotoxicity at 10 µM was -10.3%.
Compound `CC(NC(=O)Nc1ccc(N2CCCC2)nc1)c1nncn1C` (stereo unspecified) has a cytotoxicity at 10 µM of -12.6%.
In the case of `OC1(CNCc2noc(Cc3ccccc3)n2)CNCCOC1` (stereo unspecified), the cytotoxicity at 10 µM was 9.34%.
With `Cc1ccc(C(=O)Nc2nn[nH]n2)s1` the cytotoxicity at 10 µM was -0.246%.
For `CC(C)CCN(C)C(=O)c1nc(S(C)(=O)=O)n2ccccc12`, the cytotoxicity at 10 µM was -9.91%.
`Cc1cc2c(=O)n3c(nc2s1)CCN(C(=O)c1sc(C)nc1C)CC3` gave a cytotoxicity at 10 µM of -0.579%.
With `CC(C)c1nccn1C1CCCN(C(=O)CN(C)C2CC2)C1` (stereo unspecified) the cytotoxicity at 10 µM was -4.3%.
In the case of `O=C(NCCc1ccccn1)NC1CCN(c2ncccn2)CC1`, the cytotoxicity at 10 µM was -16.3%.
`Cc1ccc2c(c1)C1(CCN(C(N)=O)CC1)CN2C(=O)N(C)C` gave a cytotoxicity at 10 µM of -79.1%.
`O=C(C[C@@H]1COC[C@H]2CN(Cc3cccnc3)C[C@@H]12)N1CCOCC1` gave a cytotoxicity at 10 µM of -3.35%.
With `COc1cccc2c1OCC(C(=O)NCCc1nc3c(s1)CCC3)C2` (stereo unspecified) the cytotoxicity at 10 µM was -39.6%.
In the case of `c1ccc2c(c1)cnn2CCCNC1CCOC2(CCOCC2)C1` (stereo unspecified), the cytotoxicity at 10 µM was -7.35%.
For `CN(C)C1(C(=O)NC2CCC(Oc3ccccc3C#N)CC2)CCC1` (stereo unspecified), the cytotoxicity at 10 µM was 9.92%.
In the case of `O=C(NC1CCCCC1)c1ccc(COCC(F)(F)F)o1`, the cytotoxicity at 10 µM was 14.1%.
Work on `Cc1nnc(CNC(=O)C2CSCCC(=O)N2)o1` (stereo unspecified) yielded a cytotoxicity at 10 µM of -10.1%.
In the case of `Cc1cc(C(F)(F)F)nn1CC(C)C(=O)Nc1ccccn1` (stereo unspecified), the cytotoxicity at 10 µM was 9.84%.
In the case of `O=C(c1ccccn1)N1CCCC2(CCN(c3ccsc3)C2=O)C1` (stereo unspecified), the cytotoxicity at 10 µM was -136%.
Compound `CC(C)C(=O)N1CCC(Cc2nccnc2Nc2ccccn2)CC1` has a cytotoxicity at 10 µM of -7.08%.
Compound `C1CC(CN2C[C@@H]3CC[C@H]2CN(Cc2noc(C4CCCC4)n2)C3)C1` has a cytotoxicity at 10 µM of -15.6%.
Compound `CCn1cc(CN2CCCN(C(=O)CCc3cnn(C)c3)CC2)cn1` has a cytotoxicity at 10 µM of 0.153%.
Compound `CCC=C(C)C(=O)NCc1ccnc(OC)c1` has a cytotoxicity at 10 µM of -2.51%.
`C[C@@H]1C[C@H]2CN(C(=O)C3=CCCC3)C[C@H]2O1` showed a cytotoxicity at 10 µM of 0.199%.
In the case of `O=C(c1ccco1)N1C[C@H]2CN(Cc3cccc(F)c3)C(=O)[C@H]2C1`, the cytotoxicity at 10 µM was -78.2%.
`CN(C(=O)CSc1ncc[nH]1)c1ccccc1` showed a cytotoxicity at 10 µM of 11.1%.
Compound `CC(C)c1nnc2n1CCN(C(=O)c1ccc(Cn3cccc3)cc1)C2` has a cytotoxicity at 10 µM of -4.28%.
With `Cc1csc(N2CCN(C(=O)CCCNc3ncccn3)CC2)n1` the cytotoxicity at 10 µM was -16.3%.
Work on `C=Cc1ccc(CN2CCCC3(CNC(=O)c4ccccc4O3)C2)cc1` (stereo unspecified) yielded a cytotoxicity at 10 µM of -22.6%.
Work on `CC(C)c1nnc2ccc(N3CCCC(C(=O)Nc4nccs4)C3)nn12` (stereo unspecified) yielded a cytotoxicity at 10 µM of 3.86%.
`O=C(c1ccc[nH]1)N1Cc2nccn2CC(COc2cccnc2)C1` (stereo unspecified) gave a cytotoxicity at 10 µM of 18.1%.
`Cc1ncsc1-c1nc(Cc2cccs2)nn1C1CCN(C)CC1` showed a cytotoxicity at 10 µM of -4.51%.
`Cc1nnc(CN(Cc2ccccc2C(F)(F)F)C2CC2)o1` gave a cytotoxicity at 10 µM of 8.32%.
`CCN1CCCC(O)(CNCc2ccccn2)C1` (stereo unspecified) gave a cytotoxicity at 10 µM of -5.69%.
`Cc1ccc2nc(C3CCCN3C(=O)c3cc(=O)[nH]c(=O)[nH]3)[nH]c2c1` (stereo unspecified) gave a cytotoxicity at 10 µM of 18.7%.
For `CN(CC1(O)CCN(c2ccccn2)C1)C(=O)Cc1ccsc1` (stereo unspecified), the cytotoxicity at 10 µM was -11.7%.
With `CCN1CCCC(NC(=O)CCn2c(C(F)F)cc3cccnc32)C1` (stereo unspecified) the cytotoxicity at 10 µM was -0.212%.
With `Cc1ccc(C(=O)NCCNCC2CNc3ccnn3C2)cc1` (stereo unspecified) the cytotoxicity at 10 µM was 7.41%.
Compound `COCCN(Cc1ccc(F)cc1Cl)C(=O)c1cc(C)n[nH]1` has a cytotoxicity at 10 µM of 0.886%.
Work on `CC(C)Cc1ncc2c(n1)CN(c1nc3ccccc3cc1CO)C2` yielded a cytotoxicity at 10 µM of 1.18%.
`COCCN1CCN(CC2(O)CCCCC2)CC1` gave a cytotoxicity at 10 µM of 7.04%.
`CCc1nnc2n1CCN(c1nc3ccccc3o1)C2` gave a cytotoxicity at 10 µM of 2.11%.
For `COc1cccc(C2CN(CCc3ccncc3)CCO2)c1` (stereo unspecified), the cytotoxicity at 10 µM was -10.1%.
Work on `Cc1cccc2c1ccn2CCC(=O)O` yielded a cytotoxicity at 10 µM of 7.47%.
In the case of `CC(=O)NCCNC(=O)CN1CCCCC1Cn1cncn1` (stereo unspecified), the cytotoxicity at 10 µM was 2.7%.
In the case of `Cc1occc1C(=O)N1CCC2(CCCN(c3ncc(F)cn3)C2)C1` (stereo unspecified), the cytotoxicity at 10 µM was -102%.
In the case of `CCc1nnc(CS(=O)(=O)c2ccc(C)cc2)n1C`, the cytotoxicity at 10 µM was 7.05%.

Source: ChEMBL document CHEMBL4513216, “Probing the Open Global Health Chemical Diversity Library for Multistage-Active Starting Points for Next-Generation Antimalarials” (ACS Infect Dis, 2020)
